Screens (PubChem BioAssay)
Rows were chosen to be rich in hits. Some 3% of all compounds tested hit in one or more screens of this group.
5HT1E ag: 5-HT1E (human) receptor agonism. P28566. CHO 5-HT1E Ga15 NFAT-bla reporter, FRET; 0% DMSO wells, 100% control agonist wells. activation, % at 6 µM. 65,000 tested, 0.69% active;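 active = activation above a set limit, the screen-wide mean activation plus 3 SD, cut at about 8.5% in these data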
S1P3 ag: S1P3 (human) receptor agonism | Q99500 | S1P3 NFAT-BLA reporter cells, FRET ratio; relative to 1 µM S1P, basal subtracted | 60,000 tested, 0.1% active | activation, % at 4.5 µM;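 active = activation above the screen-wide mean plus 3 SD, cut at about 4.5% in these data, passing the limit was not always enough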
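Material: Human S1P3 NFAT-BLA reporter CHO cells | Incubation: Overnight plating, 4 h compound 37 °C, 2 h substrate RT | Signal: FRET β-lactamase substrate fluorescence, excitation 405 nm, 460/535 nm emission ratio, background-subtracted | Compound: 4.5 µM final, single dose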
HTR1E antagonist: antagonists of human 5-HT1E serotonin receptor; P28566; CHO 5-HT1E Ga15 NFAT-bla reporter, FRET, antagonist; inhibition, % at 6 µM; 65,000 tested, 0.99% active;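 active = inhibition above a set limit, the mean inhibition across every tested compound plus 3 SD, cut at about 29% in these data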;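 also: signal is the 460 over 535 nm emission ratio of beta-lactamase substrate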
S1P1 ag-PAM: agonists and agonism potentiators of human S1P1 receptor. S1P1 CRE-bla cells, forskolin, beta-lactamase FRET, potentiator mode; S1P1 agonist co-added at EC20, 2 nM; 100% = saturating reference agonist, 0% = basal. activation, % at 9.5 µM. 56,000 tested, 0.57% active. AID 449;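 active = activation above a cutoff set at the mean activation of all tested compounds plus 3 SD, cut at about 54% in these data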;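 also: forskolin at 4 µM as EC80 and the EC20 agonist is SEW2871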
Target sequence (P21453 whole entry, looked up): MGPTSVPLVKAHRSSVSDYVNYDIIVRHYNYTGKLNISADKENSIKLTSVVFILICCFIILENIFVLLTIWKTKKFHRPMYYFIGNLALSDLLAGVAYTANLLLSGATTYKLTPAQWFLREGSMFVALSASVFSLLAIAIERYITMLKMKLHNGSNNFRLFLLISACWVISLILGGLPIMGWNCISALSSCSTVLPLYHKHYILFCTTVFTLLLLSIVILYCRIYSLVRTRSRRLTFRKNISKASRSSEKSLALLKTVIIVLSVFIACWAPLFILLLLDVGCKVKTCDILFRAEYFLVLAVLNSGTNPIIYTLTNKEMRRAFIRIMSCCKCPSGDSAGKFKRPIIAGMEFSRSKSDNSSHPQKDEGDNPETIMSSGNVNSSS
5HT1a antag: antagonists of human 5-HT1a serotonin receptor; 62,000 tested, 0.68% active; CHO 5-HT1a Ga15 NFAT-bla reporter, antagonist mode; inhibition, % at 10 µM; P08908;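 active = inhibition above the mean of all tested compounds plus 3 SD, cut at about 43% in these data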;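 also: receptor stimulated by 5-CT agonist at 100 nM near EC80; beta-lactamase reporter measured by ratiometric fluorescence of a cleavable substrate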
HTR1A agonist: activates the human 5-HT1a serotonin receptor. activation, % at 10 µM. P08908. AID 567. 65,000 tested, 0.56% active. CHO 5-HT1a Ga15 NFAT-bla reporter, FRET ratio; 0% basal, 100% maximal reference agonist;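 active = activation above the screen-wide mean activation plus 3 SD, cut at about 19% in these data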
Large screens that a line does not name were inactive.

Cc1ccc2nc(C(F)(F)F)c(C#N)c(N)c2c1	HTR1E antagonist 34.7, S1P1 ag-PAM 64.0 (no result: 5HT1a antag)
O=C(NCc1nc(-c2ccccc2)no1)c1ccc2c(c1)OCO2	none
CCc1nnc(NC(=O)CSc2nnc(COc3ccccc3C)o2)s1	5HT1E ag 8.9
Cc1ccc(C(=O)C2CCN(CC(=O)Nc3ccc4c(c3)OCCO4)CC2)cc1	none
O=C(Cn1ncn2c(cc3ccccc32)c1=O)NCc1ccco1	none
Cc1nc(=O)c(-c2ccccc2)c(C)n1-c1cccc(C(=O)O)c1	none
Cc1ccccc1OCc1nc(-c2ccc(NC(=O)c3ccc4c(c3)OCO4)cc2)no1	5HT1E ag 9.2
Cc1ccc(CNC(=O)CCS(=O)(=O)c2cccc3nonc23)cc1	none (no result: S1P3 ag, S1P1 ag-PAM)
C=CCN(C(=O)Cn1c(C(=O)OC)cc2oc(C)cc21)c1ccccc1	none
Cn1c(=O)cc(OCC(=O)NCCCN2CCN(c3ccccc3F)CC2)c2ccccc21	5HT1a antag 61
FC(F)(F)c1cccc(N2CCN(Cc3ccoc3)CC2)c1	5HT1E ag 13.9 (no result: S1P1 ag-PAM)
COc1cccc(OCC(O)CN2CCOCC2)c1 (stereo not drawn)	none
N#CC1=C(N)N(c2ccc(Br)cc2)C2=C(C(=O)CCC2)C1c1cccnc1 (stereo not drawn)	none
Cn1c(C(=O)NCCCN2CCN(c3ccccc3F)CC2)cc2c(=O)[nH]c3ccccc3c21	5HT1E ag 25, 5HT1a antag 75
O=C(CN(C1CCCCC1)S(=O)(=O)c1ccc(Cl)cc1)NCc1ccncc1	none
CC1=C(C(=O)OC2CCCCC2)C(c2ccc(C)o2)C2=C(CCCC2=O)N1 (stereo not drawn)	HTR1E antagonist 30
Cn1c(C(=O)N2CCN(c3ccccn3)CC2)cc2c(=O)n(C)c3ccccc3c21	5HT1E ag 21.3
COc1ccc(Oc2c(-c3ccc(O)cc3O)n[nH]c2C)cc1	none
CCCNC(=O)Nc1cc(C)on1	HTR1A agonist 257
N=c1sccn1CC(=O)Nc1cccc(Oc2ccccc2)c1	5HT1a antag 46
CC1CCN(C(=O)CSc2nc3cccnc3n2C)CC1	HTR1A agonist 89
Cc1ccc(NC(=O)COC(=O)C2CC2C)c(S(=O)(=O)N2CCCCC2)c1 (stereo not drawn)	none
CC(C)Sc1nc2c(c(=O)n1C)SC(C)C2 (stereo not drawn)	none
O=C(NCCCN1CCCCC1)C1CCC(=O)N1CCc1ccccc1 (stereo not drawn)	none
COC(=O)c1cc(=O)n(C2CC2)c(=NC2CC2)s1	HTR1E antagonist 31 (no result: S1P3 ag, S1P1 ag-PAM)
CCCc1cc(C(=O)Nc2sc(C)c(CC)c2C#N)no1	S1P1 ag-PAM 73.6
CCOC(=O)c1c(CN2CCN(C)CC2)oc2ccc(OC)cc12	none
CC(C)(C)NCC(O)COc1ccccc1C(C)(C)C (stereo not drawn)	5HT1a antag 80
CC1(C)CC(=O)C2=C(C1)NC(SCC(=O)Nc1ccccc1)=C(C#N)C2c1ccco1 (stereo not drawn)	HTR1E antagonist 33
CCn1c(=O)c(C(=O)Nc2nc3ccccc3[nH]2)c(O)c2ccccc21	HTR1E antagonist 64, 5HT1a antag 57
Cc1ccc2[nH]c(=O)c(C(c3nnnn3C3CCCC3)N(Cc3cccnc3)Cc3ccco3)cc2c1 (stereo not drawn)	HTR1A agonist 98.3
COC(=O)Cn1c(CN2CCOCC2)nc2c1c(=O)[nH]c(=O)n2C	none
O=C(Nc1ccc(O)cc1)c1cc2n(n1)C(C(F)(F)F)CC(c1ccco1)N2 (stereo not drawn)	S1P1 ag-PAM 100
O=C(c1ccccc1)N1CCN(CC2CC=CCC2)CC1 (stereo not drawn)	5HT1E ag 9.2
Oc1c(CN2CCc3ccccc3C2)cc(Cl)c2cccnc12	HTR1A agonist 30
CC(C)NC(=O)c1ccc(CS(=O)(=O)c2ccc(Br)cc2)o1	none
CN1CCCc2cc3c(C(F)(F)F)cc(=O)oc3nc21	HTR1E antagonist 41 (no result: S1P1 ag-PAM)
Cc1ccc2[nH]c(=O)c(N3CCOCC3)c(-c3ccccc3)c2c1	5HT1a antag 52 (no result: S1P1 ag-PAM)
CC1(C)CC(=O)c2cc(OCC(=O)NCCCN3CCN(c4ccccc4F)CC3)ccc2O1	5HT1E ag 9.6
CCCc1nn(CCc2ccccn2)c(N)c1CC	none
CCS(=O)(=O)NCCc1cc2ccc(C)cc2[nH]c1=O	none
COC(=O)c1cc2oc(C)cc2n1CC(=O)N(C)c1ccccc1	5HT1E ag 11
Cc1c(NS(=O)(=O)c2ccc3c(c2)CCN3C(=O)C2CC2)c(=O)n(-c2ccccc2)n1C	none
